Source: ChEMBL document CHEMBL4431309, “17β-Hydroxy-18-acetoxywithanolides from Aeroponically Grown Physalis crassifolia and Their Potent and Selective Cytotoxicity for Prostate Cancer Cells” (J Nat Prod, 2016)
The source made the active and inactive calls. No cut-off for these calls is given here.

What was measured:
LNCaP [1] = assay: Cytotoxicity against human LNCAP cells after 72 hrs by resazurin-based colorimetric assay; assay type: functional, cell-based
How it was run: (§1)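 Androgen-sensitive human prostate adenocarcinoma line (LNCaP). Doxorubicin served as positive control and DMSO as negative control. Compounds were tested at concentrations up to 5.0 μM.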

PC-3M [2] = assay: Cytotoxicity against human PC3M cells after 72 hrs by resazurin-based colorimetric assay; assay type: functional, cell-based
How it was run: (§2)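 Metastatic human prostate adenocarcinoma line (PC-3M). Controls were doxorubicin (positive) and DMSO (negative). The highest concentration tested was 5.0 μM.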

MCF7 [3] = assay: Cytotoxicity against human MCF7 cells after 72 hrs by resazurin-based colorimetric assay; assay type: functional, cell-based; conditions: MCF7, 72 h
How it was run: (§3)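 Human breast cancer line (MCF-7). Doxorubicin was the positive control and DMSO the negative control. Testing went up to 5.0 μM.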

NCI-H460 [4] = assay: Cytotoxicity against human NCI-H460 cells after 72 hrs by resazurin-based colorimetric assay; assay type: functional, cell-based; conditions: NCI-H460, 72 h
How it was run: (§4)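 Human non-small-cell lung cancer line (NCI-H460). Doxorubicin was included as positive control and DMSO as negative control. The maximum concentration tested was 5.0 μM.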

SF-268 [5] = assay: Cytotoxicity against human SF268 cells after 72 hrs by resazurin-based colorimetric assay; assay type: functional, cell-based; conditions: SF-268, 72 h
How it was run: (§5)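 Doxorubicin (positive) and DMSO (negative) were run as controls. Compounds were tested up to a highest concentration of 5.0 μM.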

LNCaP [6] = assay: Cytotoxicity against human LNCAP cells up to 5 uM after 72 hrs by resazurin-based colorimetric assay; assay type: functional, cell-based; how it was run: as §1
PC-3M [7] = assay: Cytotoxicity against human PC3M cells up to 5 uM after 72 hrs by resazurin-based colorimetric assay; assay type: functional, cell-based; how it was run: as §2
MCF7 [8] = assay: Cytotoxicity against human MCF7 cells up to 5 uM after 72 hrs by resazurin-based colorimetric assay; assay type: functional, cell-based; how it was run: as §3
NCI-H460 [9] = assay: Cytotoxicity against human NCI-H460 cells up to 5 uM after 72 hrs by resazurin-based colorimetric assay; assay type: functional, cell-based; how it was run: as §4
SF-268 [10] = assay: Cytotoxicity against human SF268 cells up to 5 uM after 72 hrs by resazurin-based colorimetric assay; assay type: functional, cell-based; how it was run: as §5
HFF [11] = assay: Cytotoxicity against human HFF cells up to 5 uM after 72 hrs by resazurin-based colorimetric assay; assay type: cell-based; how it was run: as §5
HFF [12] = assay: Cytotoxicity against human HFF cells after 72 hrs by resazurin-based colorimetric assay; assay type: cell-based; how it was run: as §5

Q: What does the source list for `CC(=O)OC[C@]12CC[C@H]3[C@@H](CC=C4CC=CC(=O)[C@@]43C)[C@]1(O)[C@@H](O)C[C@@]2(O)[C@@](C)(O)[C@H]1CC(C)=C(C)C(=O)O1`?
A: IC50 (LNCaP [1]): 190 nM; IC50 (PC-3M [2]): 600 nM; IC50 (MCF7 [3]): > 2500 nM; IC50 (NCI-H460 [4]): > 2500 nM; IC50 (SF-268 [5]): > 2500 nM

Q: For `CC(=O)OC[C@]12CC[C@H]3[C@@H](CC=C4C[C@@H](OS(=O)(=O)O)CC(=O)[C@@]43C)[C@]1(O)[C@@H](OC(C)=O)C[C@@]2(O)[C@@](C)(O)[C@H]1CC(C)=C(C)C(=O)O1`, which IC50 (LNCaP [1]) is on record?
A: The IC50 was 120 nM.

Q: And the IC50 (PC-3M [2])?
A: Its IC50 is 430 nM.

Q: And the IC50 (MCF7 [3])?
A: Its IC50 is > 5000 nM.

Q: And the IC50 (NCI-H460 [4])?
A: Its IC50 is 2500 nM.

Q: And the IC50 (SF-268 [5])?
A: Its IC50 is 2800 nM.

Q: With `CC(=O)OC[C@]12CC[C@H]3[C@@H](CC=C4C=CCC(=O)[C@@]43C)[C@]1(O)[C@@H](OC(C)=O)C[C@@]2(O)[C@@](C)(O)[C@H]1CC(CO)=C(C)C(=O)O1` as the compound, how does the Activity (LNCaP [6]) read?
A: The Activity was “inactive”.

Q: What about the Activity (PC-3M [7]) of the same compound?
A: The Activity was “inactive”.

Q: What about the Activity (MCF7 [8]) of the same compound?
A: The Activity was “inactive”.

Q: And the Activity (NCI-H460 [9])?
A: The Activity was “inactive”.

Q: And the Activity (SF-268 [10])?
A: The Activity was “inactive”.

Q: What about the Activity (HFF [11]) of the same compound?
A: Its Activity is “Non-Toxic”.

Q: Which results are given for `CC(=O)OC[C@]12CC[C@H]3[C@@H](CC=C4CC=CC(=O)[C@@]43C)[C@]1(O)[C@@H](OC(C)=O)C[C@@]2(O)[C@@](C)(O)[C@H]1CC(C)=C(CO)C(=O)O1`?
A: Activity (LNCaP [6]): inactive; Activity (PC-3M [7]): inactive; Activity (MCF7 [8]): inactive; Activity (NCI-H460 [9]): inactive; Activity (SF-268 [10]): inactive; Activity (HFF [11]): Non-Toxic

Q: With `CC(=O)OC[C@]12CC[C@H]3[C@@H](CC=C4CC=CC(=O)[C@@]43C)[C@]1(O)[C@@H](OC(C)=O)C[C@@]2(O)[C@@](C)(O)[C@H]1CC(C)=C(CO[C@@H]2O[C@H](CO)[C@@H](O)[C@H](O)[C@H]2O)C(=O)O1` as the compound, how does the Activity (LNCaP [6]) read?
A: Its Activity is “inactive”.

Q: And the Activity (PC-3M [7])?
A: The Activity was “inactive”.

Q: What about the Activity (MCF7 [8]) of the same compound?
A: The Activity was “inactive”.

Q: And the Activity (NCI-H460 [9])?
A: Its Activity is “inactive”.

Q: What about the Activity (SF-268 [10]) of the same compound?
A: The Activity was “inactive”.

Q: And the Activity (HFF [11])?
A: The Activity was “Non-Toxic”.

Q: Which results are given for `C/C(=C1/C(=O)C[C@H]2[C@@H]3[C@@H]4O[C@@H]4[C@@]4(O)CC=CC(=O)[C@]4(C)[C@H]3CC[C@]12C)[C@H]1C[C@]2(C)O[C@]2(C)[C@H](O)O1`?
A: Activity (LNCaP [6]): inactive; Activity (PC-3M [7]): inactive; Activity (MCF7 [8]): inactive; Activity (NCI-H460 [9]): inactive; Activity (SF-268 [10]): inactive; Activity (HFF [11]): Non-Toxic

Q: Which IC50 (PC-3M [2]) does the source give for `CC1=C(CO)C(=O)O[C@@H]([C@@H](C)[C@H]2CC[C@H]3[C@@H]4C[C@H]5O[C@]56[C@@H](O)C=CC(=O)[C@]6(C)[C@H]4CC[C@]23C)C1` [WITHAFERIN A] here?
A: The IC50 was 410 nM.

Q: And the IC50 (NCI-H460 [4])?
A: The IC50 was < 400 nM.

Q: And the IC50 (SF-268 [5])?
A: Its IC50 is < 400 nM.

Q: And the IC50 (HFF [12])?
A: Its IC50 is > 6800 nM.

Q: For `CC(=O)OC[C@]12CC[C@H]3[C@@H](CC=C4C[C@@H](OS(=O)(=O)O)CC(=O)[C@@]43C)[C@]1(O)CC[C@@]2(O)[C@@](C)(O)[C@H]1CC(C)=C(C)C(=O)O1`, which IC50 (LNCaP [1]) is on record?
A: Its IC50 is 210 nM.

Q: What about the IC50 (PC-3M [2]) of the same compound?
A: Its IC50 is 560 nM.

Q: And the IC50 (MCF7 [3])?
A: The IC50 was 2200 nM.

Q: And the IC50 (NCI-H460 [4])?
A: The IC50 was 3800 nM.

Q: What about the IC50 (SF-268 [5]) of the same compound?
A: The IC50 was > 5000 nM.

Q: And the IC50 (HFF [12])?
A: Its IC50 is > 5000 nM.

Q: `CC(=O)OC[C@]12CC[C@H]3[C@@H](CC=C4CC=CC(=O)[C@@]43C)[C@]1(O)CC[C@@H]2[C@@](C)(O)[C@@H]1OC(=O)C(C)=C(C)[C@@H]1O` was tested. Which Activity (LNCaP [6]) did it give?
A: The Activity was “inactive”.

Q: And the Activity (PC-3M [7])?
A: Its Activity is “inactive”.

Q: And the Activity (MCF7 [8])?
A: Its Activity is “inactive”.

Q: And the Activity (NCI-H460 [9])?
A: Its Activity is “inactive”.

Q: And the Activity (SF-268 [10])?
A: Its Activity is “inactive”.

Q: What about the Activity (HFF [11]) of the same compound?
A: Its Activity is “Non-Toxic”.

Q: With `COc1cccc2c1C(=O)c1c(O)c3c(c(O)c1C2=O)C[C@@](O)(C(=O)CO)C[C@@H]3O[C@H]1C[C@H](N)[C@H](O)[C@H](C)O1` [DOXORUBICIN] as the compound, how does the IC50 (PC-3M [2]) read?
A: The IC50 was 250 nM.

Q: What about the IC50 (MCF7 [3]) of the same compound?
A: The IC50 was 320 nM.

Q: `CC1=C(C)C(=O)O[C@@H]([C@](C)(O)[C@H]2CC[C@@]3(O)[C@@H]4[C@@H]5O[C@@H]5[C@@]5(O)CC=CC(=O)[C@]5(C)[C@H]4CC[C@]23C)C1` was tested. Which Activity (LNCaP [6]) did it give?
A: The Activity was “inactive”.

Q: And the Activity (PC-3M [7])?
A: The Activity was “inactive”.

Q: And the Activity (MCF7 [8])?
A: Its Activity is “inactive”.

Q: And the Activity (NCI-H460 [9])?
A: The Activity was “inactive”.

Q: And the Activity (SF-268 [10])?
A: The Activity was “inactive”.

Q: And the Activity (HFF [11])?
A: Its Activity is “Non-Toxic”.

Q: Which results are given for `CC(=O)OC[C@]12CC[C@H]3[C@@H](CC=C4CC=CC(=O)[C@@]43C)[C@]1(O)CC[C@@H]2[C@@](C)(O)[C@H]1CC(C)=C(C)C(=O)O1`?
A: Activity (LNCaP [6]): inactive; Activity (PC-3M [7]): inactive; Activity (MCF7 [8]): inactive; Activity (NCI-H460 [9]): inactive; Activity (SF-268 [10]): inactive; Activity (HFF [11]): Non-Toxic

Q: Which Activity (LNCaP [6]) does the source give for `CC(=O)OC[C@]12CC[C@H]3[C@@H](CC=C4CC=CC(=O)[C@@]43C)[C@]1(O)[C@@H](OC(C)=O)C[C@@]2(O)[C@@](C)(O)[C@H]1CC(CO[C@@H]2O[C@H](CO)[C@@H](O)[C@H](O)[C@H]2O)=C(C)C(=O)O1` here?
A: The Activity was “inactive”.

Q: And the Activity (PC-3M [7])?
A: Its Activity is “inactive”.

Q: And the Activity (MCF7 [8])?
A: The Activity was “inactive”.

Q: And the Activity (NCI-H460 [9])?
A: The Activity was “inactive”.

Q: And the Activity (SF-268 [10])?
A: Its Activity is “inactive”.

Q: What about the Activity (HFF [11]) of the same compound?
A: The Activity was “Non-Toxic”.

Q: What does the source list for `CC(=O)OC[C@]12CC[C@H]3[C@@H](C[C@H]4O[C@]45CC=CC(=O)[C@]35C)[C@]1(O)[C@@H](OC(C)=O)C[C@@]2(O)[C@@](C)(O)[C@H]1CC(C)=C(C)C(=O)O1`?
A: IC50 (LNCaP [1]): 1200 nM; IC50 (PC-3M [2]): 1800 nM; IC50 (MCF7 [3]): > 2500 nM; IC50 (NCI-H460 [4]): > 2500 nM; IC50 (SF-268 [5]): > 2500 nM

Q: With `CC(=O)OC[C@]12CC[C@H]3[C@@H](CC=C4CC=CC(=O)[C@@]43C)[C@]1(O)CC[C@@]2(O)[C@@](C)(O)[C@H]1CC(C)=C(CO)C(=O)O1` as the compound, how does the IC50 (LNCaP [1]) read?
A: Its IC50 is 3700 nM.

Q: What about the IC50 (PC-3M [2]) of the same compound?
A: Its IC50 is > 5000 nM.

Q: What about the IC50 (MCF7 [3]) of the same compound?
A: Its IC50 is > 5000 nM.

Q: And the IC50 (NCI-H460 [4])?
A: Its IC50 is > 5000 nM.

Q: And the IC50 (SF-268 [5])?
A: Its IC50 is > 5000 nM.
